{"data": "Results of several laboratories", "CDK2 with cyclin A2": "Cyclin-dependent kinase 2, with cyclin A2 (CDK2, Homo sapiens, UniProt P24941)", "ST14": "Suppressor of tumorigenicity 14 protein (ST14, Homo sapiens, UniProt Q9Y5Y6)", "Oprd1": "Delta-type opioid receptor (Oprd1, Rattus norvegicus, UniProt P33533)", "note": "Lines come from different studies, so protocols differ."}
{"target": "CDK2 with cyclin A2", "assay": "enzyme activity, inhibitor", "conditions": "20 nM", "measurement": "inhibition", "result": "21.3%", "Compound": "CC(=O)Nc1c(N)nc(SCC(=O)N/N=C/c2ccc([N+](=O)[O-])cc2)[nH]c1=O"}
{"target": "[Pyruvate dehydrogenase (acetyl-transferring)] kinase isozyme 4, mitochondrial (PDK4, Homo sapiens, UniProt Q16654)", "assay": "enzyme activity, inhibitor, ATP luminescence", "conditions": "10 µM", "measurement": "inhibition", "result": "31.5%", "Compound": "CC(C)Oc1ccc(S(=O)(=O)c2ccc(Oc3cc(OCC(N)=O)c(C(=O)C(Cl)Cl)cc3[N+](=O)[O-])cc2)cc1"}
{"target": "ST14", "assay": "enzyme activity, inhibitor", "conditions": "0.1 µM", "measurement": "remaining activity", "result": "90%", "Compound": "N=C(N)NCCC[C@H](NC(=O)[C@@H](NC(=O)[C@H](Cc1cscn1)NC(=O)CCc1ccccc1)C1CC1)C(=O)c1nc2ccccc2s1"}
{"target": "ALK tyrosine kinase receptor (ALK, Homo sapiens, UniProt Q9UM73)", "assay": "binding, competition with immobilised ligand", "conditions": "1 µM", "measurement": "remaining binding", "result": "72%", "Compound": "C=CC(=O)N1CCC(COCC(=O)N2CCN(c3nc(-c4cnc(N)nc4C(F)F)nc(N4CCOC[C@@H]4C)n3)CC2)CC1"}
{"target": "ST14", "assay": "enzyme activity, inhibitor", "conditions": "0.1 µM", "measurement": "remaining activity", "result": "50%", "Compound": "CC(C)C[C@@H](C(=O)N[C@@H](CCCNC(=N)N)C(=O)c1nc2ccccc2s1)N(C)C(=O)[C@H](Cc1cscn1)NC(=O)CCc1ccccc1"}
{"target": "Oprd1", "assay": "ligand displacement, radioligand", "conditions": "1 µM", "measurement": "inhibition", "result": "13%", "Compound": "COc1ccc2[nH]c3c(c2c1)[C@H]1C[C@@H]([C@H]3C)N(Cc2ccccc2)C[C@]1(C)O"}
{"target": "Tyrosine-protein kinase ZAP-70 (ZAP70, Homo sapiens, UniProt P43403)", "assay": "binding, competition with immobilised ligand", "conditions": "1 µM", "measurement": "remaining binding", "result": "100%", "Compound": "Cc1cc([C@@H](C)Nc2ccccc2C(=O)O)c2nc(N3CCC(F)(F)CC3)c(C#N)c(=O)n2c1"}
{"target": "Cyclin-dependent kinase 2 (CDK2, Homo sapiens, UniProt P24941)", "assay": "enzyme activity, inhibitor, ADP detection", "conditions": "1 µM", "measurement": "activity vs control", "result": "79%", "Compound": "CC(=O)c1c(C)c2cnc(Nc3ccc(N4CCNCC4)cn3)nc2n(C2CCCC2)c1=O"}
{"target": "CDK2 with cyclin A2", "assay": "enzyme activity, inhibitor", "conditions": "20 nM", "measurement": "inhibition", "result": "30.9%", "Compound": "CC(=O)Nc1c(N)nc(SCC(=O)NN)[nH]c1=O"}
{"target": "ST14", "assay": "enzyme activity, inhibitor", "conditions": "0.1 µM", "measurement": "remaining activity", "result": "81%", "Compound": "CC(C)[C@@H](CC(=O)N[C@@H](CCCNC(=N)N)C(=O)c1nc2ccccc2s1)NC(=O)[C@H](Cc1cscn1)NC(=O)CCc1ccccc1"}
{"target": "Mitogen-activated protein kinase 10 (MAPK10, Homo sapiens, UniProt P53779)", "assay": "binding, competition with immobilised ligand", "conditions": "1 µM", "measurement": "remaining binding", "result": "0%", "Compound": "Cc1cc(NC(=O)c2cccc(NC(=O)/C=C/CN(C)C)c2)ccc1Nc1nccc(-c2cccnc2)n1"}
{"target": "Cyclin-dependent kinase 2, with cyclin E (CDK2, Homo sapiens, UniProt P24941)", "assay": "enzyme activity, inhibitor", "conditions": "1 µM", "measurement": "remaining activity", "result": "107%", "Compound": "COc1cc(-c2cncc3c2CN(C)Cc2cc(N4CCNCC4)ccc2-3)cc(OC)c1OC"}
{"target": "ST14", "assay": "enzyme activity, inhibitor", "conditions": "0.1 µM", "measurement": "remaining activity", "result": "89%", "Compound": "C=CCCCCCC(C)(NC(=O)[C@H](Cc1cscn1)NC(=O)CCc1ccccc1)C(=O)N[C@@H](CCCNC(=N)N)C(=O)c1nc2ccccc2s1 (stereo partly drawn)"}
{"target": "Oprd1", "assay": "ligand displacement, radioligand", "conditions": "1 µM", "measurement": "inhibition", "result": "0%", "Compound": "COc1ccc(CN2C[C@](C)(O)[C@@H]3C[C@H]2[C@@H](C)c2nc4ccccc4c(-c4ccccc4)c23)cc1"}
{"target": "ST14", "assay": "enzyme activity, inhibitor", "conditions": "0.1 µM", "measurement": "remaining activity", "result": "83%", "Compound": "CC(C)C(C)(NC(=O)[C@H](Cc1cscn1)NC(=O)CCc1ccccc1)C(=O)N[C@@H](CCCNC(=N)N)C(=O)c1nc2ccccc2s1 (stereo partly drawn)"}
{"target": "CDK2 with cyclin A2", "assay": "enzyme activity, inhibitor", "conditions": "1 nM", "measurement": "inhibition", "result": "19.6%", "Compound": "CNC(=O)c1cc(Oc2ccc(NC(=O)Nc3ccc(Cl)c(C(F)(F)F)c3)cc2)ccn1"}
{"target": "ST14", "assay": "enzyme activity, inhibitor", "conditions": "0.1 µM", "measurement": "remaining activity", "result": "69%", "Compound": "CC1([C@H](NC(=O)[C@H](Cc2cscn2)NC(=O)CCc2ccccc2)C(=O)N[C@@H](CCCNC(=N)N)C(=O)c2nc3ccccc3s2)CC1"}
{"target": "CDK2 with cyclin A2", "assay": "enzyme activity, inhibitor, radiometric", "conditions": "1 µM", "measurement": "remaining activity", "result": "100%", "Compound": "CNc1ncc2c(/C=C/C(=O)N3CCC(OC)CC3)nn(Cc3cccc(C(F)(F)F)c3)c2n1"}
